Source: ChEMBL document CHEMBL1135814, “Aldisine alkaloids from the Philippine sponge Stylissa massa are potent inhibitors of mitogen-activated protein kinase kinase-1 (MEK-1)” (J Med Chem, 2002)

What was measured:
Caco-2 = test: Inhibition of human adenocarcinoma cell line Caco-2 proliferation; type: functional, cell-based
How it was run: (§1)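 Cells grown in RPMI 1640 with 10% fetal bovine serum, L-glutamine and penicillin/streptomycin. Compounds from 100% DMSO stocks were diluted in complete medium and applied at varying concentrations. Growth inhibition was read by sulforhodamine B staining, reported as IC50.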

LoVo = test: Inhibition of human adenocarcinoma cell line LoVo proliferation; type: functional, cell-based; how it was run: as §1
[1] = target: Dual specificity mitogen-activated protein kinase kinase 1 (Homo sapiens, UniProt Q02750); test: Inhibition of MEK1 phosphorylation by activated human recombinant Raf
Chain of Dual specificity mitogen-activated protein kinase kinase 1 (Q02750 whole entry): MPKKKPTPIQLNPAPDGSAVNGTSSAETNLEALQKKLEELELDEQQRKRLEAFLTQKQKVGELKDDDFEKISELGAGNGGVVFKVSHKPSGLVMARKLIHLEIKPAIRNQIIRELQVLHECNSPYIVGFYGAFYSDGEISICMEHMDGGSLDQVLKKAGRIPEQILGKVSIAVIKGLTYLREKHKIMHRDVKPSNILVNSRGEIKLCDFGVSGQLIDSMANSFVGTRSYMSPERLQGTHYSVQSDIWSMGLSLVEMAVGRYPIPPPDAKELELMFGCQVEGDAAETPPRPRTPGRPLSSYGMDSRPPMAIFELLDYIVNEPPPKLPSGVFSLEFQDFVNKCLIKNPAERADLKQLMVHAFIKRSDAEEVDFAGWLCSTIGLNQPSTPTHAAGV

[2] = target: Serine/threonine-protein kinase RAF and Dual specificity mitogen-activated protein kinase kinase 1 (Raf/MEK) (Homo sapiens, UniProt P04049+Q02750); test: Inhibition of kinase activity of Raf/MEK/ERK kinase cascade in ELISA; type: protein assay

Structure (SMILES)	IC50 (Caco-2) [nM]	IC50 (LoVo) [nM]	IC50 [1] [nM]	IC50 [2] [nM]
Nc1nc(C2CCNC(=O)c3[nH]c(Br)c(Br)c32)c[nH]1 (stereo not drawn)	> 10000	> 10000	> 2500	1288
NC(=O)c1cc(Br)c(Br)[nH]1	> 10000	> 10000	> 2500	> 2500
CSCC[C@H](NC(=O)c1ccc(NC[C@@H](N)CS)cc1-c1ccccc1)C(=O)O	> 10000	50		
O=C1CCNC(=O)c2[nH]ccc21 [ALDISIN]	> 10000	> 10000	> 2500	> 2500
Nc1ncc(/C=C/CNC(=O)c2cc(Br)c(Br)[nH]2)[nH]1 [OROIDIN]	> 10000	> 10000	> 2500	> 2500

Now from value to molecule:

IC50 (Caco-2) [nM]	IC50 (LoVo) [nM]	IC50 [1] [nM]	IC50 [2] [nM]	Structure (SMILES)
> 3870	586			NC1=N/C(=C2\CCNC(=O)c3[nH]c(Br)cc32)C(=O)N1
> 10000	> 10000			O=C1CCNC(=O)c2[nH]c(Br)cc21
> 10000	> 10000	> 2500	881	NC1=N/C(=C2/CCNC(=O)c3[nH]ccc32)C(=O)N1 [DEBROMOHYMENIALDISINE]
> 7800	710			NC1=NC(=O)/C(=C2\CCNC(=O)c3[nH]c(Br)cc32)N1 [HYMENIALDISINE]
